Tested on: Fibroblast
Test: Multiplex assay against human fibroblast
Format: toxicity, cell-based
In short: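 Compound was added to live cells that had been stained at seeding with Hoechst33342, BioTracker Green Microtubule Cytoskeleton Dye, MitoTracker Red and Annexin V Alexa Fluor 680, and imaging followed on a CQ1 microscope at 37°C and 5% CO2. CellPathfinder machine-learning gating divided cells into Hoechst high-intensity objects or normal cells, normal cells into healthy, pyknosed or fragmented nuclei, and pyknosed cells into mitotic or apoptotic. Tubulin, mitochondrial-mass and membrane-permeability phenotypes are per cents of healthy-nucleus cells.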

[1] = 12 h, 1 µM, compound concentration 1 uM, replicate 1
[2] = 12 h, 1 µM, compound concentration 1 uM, replicate 2
[3] = 12 h, 10 µM, compound concentration 10 uM, replicate 1
[4] = 12 h, 10 µM, compound concentration 10 uM, replicate 2
[5] = 24 h, 1 µM, compound concentration 1 uM, replicate 1
[6] = 24 h, 1 µM, compound concentration 1 uM, replicate 2
[7] = 24 h, 10 µM, compound concentration 10 uM, replicate 1
[8] = 24 h, 10 µM, compound concentration 10 uM, replicate 2
[9] = 48 h, 1 µM, compound concentration 1 uM, replicate 1
[10] = 48 h, 1 µM, compound concentration 1 uM, replicate 2
[11] = 48 h, 10 µM, compound concentration 10 uM, replicate 1
[12] = 48 h, 10 µM, compound concentration 10 uM, replicate 2

CCOc1c2c(c(OCC)c3ncccc13)CN(c1ccc(CS(=O)(=O)NC(=O)Cc3ccccc3OC)cc1C)C2=O
Population Apoptotic (%) [1]: 44%
Population Fragmented Nuclei (%) [1]: 15%
Population Healthy Nuclei (%) [1]: 68%
Population Hoechst High Intensity Objects (%) [1]: 0%
Population Membrane Permeable-Phenotype (%) [1]: 1%
Population Mitochondria Different-Phenotype (%) [1]: 3%
Population Mitotic Cells (%) [1]: 55%
Population Normal (%) [1]: 99%
Population Pyknosed Nuclei (%) [1]: 15%
Population Tubulin-Different-Phenotype (%) [1]: 23%
Total Cell Count [1]: 120
Population Apoptotic (%) [2]: 38%
Population Fragmented Nuclei (%) [2]: 37%
Population Healthy Nuclei (%) [2]: 42%
Population Hoechst High Intensity Objects (%) [2]: 4%
Population Membrane Permeable-Phenotype (%) [2]: 8%
Population Mitochondria Different-Phenotype (%) [2]: 2%
Population Mitotic Cells (%) [2]: 61%
Population Normal (%) [2]: 95%
Population Pyknosed Nuclei (%) [2]: 19%
Population Tubulin-Different-Phenotype (%) [2]: 62%
Total Cell Count [2]: 111
Population Apoptotic (%) [3]: 35%
Population Fragmented Nuclei (%) [3]: 15%
Population Healthy Nuclei (%) [3]: 63%
Population Hoechst High Intensity Objects (%) [3]: 1%
Population Membrane Permeable-Phenotype (%) [3]: 1%
Population Mitochondria Different-Phenotype (%) [3]: 6%
Population Mitotic Cells (%) [3]: 64%
Population Normal (%) [3]: 98%
Population Pyknosed Nuclei (%) [3]: 21%
Population Tubulin-Different-Phenotype (%) [3]: 27%
Total Cell Count [3]: 161
Population Apoptotic (%) [4]: 21%
Population Fragmented Nuclei (%) [4]: 19%
Population Healthy Nuclei (%) [4]: 50%
Population Hoechst High Intensity Objects (%) [4]: 3%
Population Membrane Permeable-Phenotype (%) [4]: 7%
Population Mitochondria Different-Phenotype (%) [4]: 8%
Population Mitotic Cells (%) [4]: 78%
Population Normal (%) [4]: 96%
Population Pyknosed Nuclei (%) [4]: 29%
Population Tubulin-Different-Phenotype (%) [4]: 54%
Total Cell Count [4]: 146
Population Apoptotic (%) [5]: 56%
Population Fragmented Nuclei (%) [5]: 13%
Population Healthy Nuclei (%) [5]: 67%
Population Hoechst High Intensity Objects (%) [5]: 3%
Population Membrane Permeable-Phenotype (%) [5]: 2%
Population Mitochondria Different-Phenotype (%) [5]: 3%
Population Mitotic Cells (%) [5]: 43%
Population Normal (%) [5]: 96%
Population Pyknosed Nuclei (%) [5]: 18%
Population Tubulin-Different-Phenotype (%) [5]: 23%
Total Cell Count [5]: 127
Population Apoptotic (%) [6]: 46%
Population Fragmented Nuclei (%) [6]: 37%
Population Healthy Nuclei (%) [6]: 32%
Population Hoechst High Intensity Objects (%) [6]: 2%
Population Membrane Permeable-Phenotype (%) [6]: 18%
Population Mitotic Cells (%) [6]: 53%
Population Normal (%) [6]: 97%
Population Pyknosed Nuclei (%) [6]: 29%
Population Tubulin-Different-Phenotype (%) [6]: 69%
Total Cell Count [6]: 104
Population Apoptotic (%) [7]: 42%
Population Fragmented Nuclei (%) [7]: 17%
Population Healthy Nuclei (%) [7]: 66%
Population Hoechst High Intensity Objects (%) [7]: 3%
Population Membrane Permeable-Phenotype (%) [7]: 1%
Population Mitochondria Different-Phenotype (%) [7]: 2%
Population Mitotic Cells (%) [7]: 57%
Population Normal (%) [7]: 96%
Population Pyknosed Nuclei (%) [7]: 15%
Population Tubulin-Different-Phenotype (%) [7]: 19%
Total Cell Count [7]: 171
Population Fragmented Nuclei (%) [8]: 25%
Population Healthy Nuclei (%) [8]: 49%
Population Hoechst High Intensity Objects (%) [8]: 4%
Population Membrane Permeable-Phenotype (%) [8]: 5%
Population Normal (%) [8]: 95%
Population Pyknosed Nuclei (%) [8]: 25%
Population Tubulin-Different-Phenotype (%) [8]: 50%
Total Cell Count [8]: 142
Population Apoptotic (%) [9]: 57%
Population Fragmented Nuclei (%) [9]: 18%
Population Healthy Nuclei (%) [9]: 66%
Population Hoechst High Intensity Objects (%) [9]: 3%
Population Membrane Permeable-Phenotype (%) [9]: 1%
Population Mitochondria Different-Phenotype (%) [9]: 3%
Population Mitotic Cells (%) [9]: 42%
Population Normal (%) [9]: 96%
Population Pyknosed Nuclei (%) [9]: 15%
Population Tubulin-Different-Phenotype (%) [9]: 26%
Total Cell Count [9]: 128
Population Apoptotic (%) [10]: 66%
Population Fragmented Nuclei (%) [10]: 47%
Population Healthy Nuclei (%) [10]: 40%
Population Hoechst High Intensity Objects (%) [10]: 5%
Population Membrane Permeable-Phenotype (%) [10]: 5%
Population Mitochondria Different-Phenotype (%) [10]: 7%
Population Mitotic Cells (%) [10]: 33%
Population Normal (%) [10]: 94%
Population Pyknosed Nuclei (%) [10]: 12%
Population Tubulin-Different-Phenotype (%) [10]: 72%
Total Cell Count [10]: 105
Population Apoptotic (%) [11]: 71%
Population Fragmented Nuclei (%) [11]: 16%
Population Healthy Nuclei (%) [11]: 63%
Population Hoechst High Intensity Objects (%) [11]: 7%
Population Membrane Permeable-Phenotype (%) [11]: 1%
Population Mitochondria Different-Phenotype (%) [11]: 2%
Population Mitotic Cells (%) [11]: 28%
Population Normal (%) [11]: 92%
Population Pyknosed Nuclei (%) [11]: 20%
Population Tubulin-Different-Phenotype (%) [11]: 20%
Total Cell Count [11]: 171
Population Apoptotic (%) [12]: 29%
Population Fragmented Nuclei (%) [12]: 34%
Population Healthy Nuclei (%) [12]: 45%
Population Hoechst High Intensity Objects (%) [12]: 9%
Population Membrane Permeable-Phenotype (%) [12]: 7%
Population Mitochondria Different-Phenotype (%) [12]: 5%
Population Mitotic Cells (%) [12]: 70%
Population Normal (%) [12]: 90%
Population Tubulin-Different-Phenotype (%) [12]: 51%
Total Cell Count [12]: 131
